Test results published in article PMC11040708 (JACS Au, 2024).
pKd: −log10 of the molar value.

Molecular target: N-HSP90α WT (Homo sapiens, UniProt P07900)
Experiment: SPR kinetics, two-state reaction model, amine-coupled protein
Assay type: binding
How it was run: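 Protein was pre-incubated with a 100-fold excess of a reference ATP-site inhibitor, diluted to 20 μg/mL in acetate pH 4.50, and amine-coupled to a CM5 chip (~4000 RU). Compounds came from 10 mM DMSO stock as 2-fold series in HEPES/Tween 20 buffer at 30 μL/min, with 120 s contact and 200–600 s dissociation. Solvent-corrected, double-referenced data were fitted with mass transport.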

SMILES: O=c1cc(-c2ccc(O)c(O)c2)oc2cc(O[C@@H]3O[C@H](CO)[C@@H](O)[C@H](O)[C@H]3O)cc(O)c12 [compound 5]
- pKd: 5.22
